From ChEMBL document CHEMBL3992547, “Antimicrobial activity of rhodanine-3-acetic acid derivatives” (Bioorg Med Chem, 2017)
Values after ≈ are worked out from the molar mass of the structure shown. Active and inactive are the calls of the source. The calls are words filed in the database; no cut-off is given here.

Legend:
Mycobacterium kansasii [1] = assay: Antimycobacterial activity against Mycobacterium kansasii isolate 6509/96 after 21 days by micromethod; format: functional; details: isolate 6509/96, 504 h
Mycobacterium kansasii [2] = assay: Antimycobacterial activity against Mycobacterium kansasii isolate 235/80 after 21 days by micromethod; format: functional; details: isolate 235/80, 504 h
Pichia kudriavzevii = assay: Antifungal activity against Candida krusei E28 after 24 to 48 hrs hrs by microdilution broth assay; format: functional
Method in brief: (§1)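 Broth microdilution per CLSI M27-A3 and M38-A2 in RPMI 1640 with glutamine, buffered to pH 7.0 with MOPS. Compounds are diluted in DMSO. Final inoculum is 5 × 10³ CFU/mL for yeasts and 0.5–5 × 10⁴ CFU/mL for moulds. Plates are incubated in the dark at 35 °C in humid air and read visually and/or at 540 nm after 24 and 48 h. MIC is ≥80% growth reduction (IC₈₀) for yeasts and ≥50% (IC₅₀) for filamentous fungi.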

Trichosporon asahii [3] = assay: Antifungal activity against Trichosporon asahii 1188 after 48 hrs by microdilution broth assay; format: functional; details: Trichosporon asahii, 1188, 48 h; method in brief: as §1
Escherichia coli [4] = assay: Antibacterial activity against Escherichia coli CCM 4517 incubated for 48 hrs under dark condition by microdilution broth assay; format: functional; details: CCM 4517, 48 h
Method in brief: (§2)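 Broth microdilution per M07-A07, modified, in Mueller-Hinton broth adjusted to pH 7.4 (±0.2). Inoculum is prepared in sterile water to McFarland 0.5 (1.5 × 10⁸ CFU/mL). Plates are incubated in the dark at 35 °C in humid air. MIC is read after 24 and 48 h as at least 95% growth reduction versus control (IC₉₅).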

Staphylococcus aureus [5] = assay: Antibacterial activity against Staphylococcus aureus CCM 4516/08 incubated for 48 hrs under dark condition by microdilution broth assay; format: functional; details: CCM 4516/08, 48 h; method in brief: as §2
Pseudomonas aeruginosa = assay: Antibacterial activity against Pseudomonas aeruginosa CCM 1961 up to 500 uM incubated for 24 to 48 hrs under dark condition by microdilution broth assay; format: functional; method in brief: as §2
[6] = tested on: Trichophyton mentagrophytes; assay: Antifungal activity against Trichophyton mentagrophytes 445 after 72 hrs by microdilution broth assay; format: functional; details: Trichophyton mentagrophytes, 445, 72 h
Method in brief: (§3)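 Broth microdilution per CLSI M38-A2 in RPMI 1640 with glutamine, buffered to pH 7.0 with MOPS, with DMSO as diluent. Final inoculum is 0.5–5 × 10⁴ CFU/mL. Plates are incubated in the dark at 35 °C in humid air and read visually and/or at 540 nm after 72 and 120 h. MIC is at least 50% growth reduction versus control.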

Mycobacterium kansasii [7] = assay: Antimycobacterial activity against Mycobacterium kansasii isolate 235/80 after 7 days by micromethod; format: functional; details: isolate 235/80, 168 h
Mycobacterium kansasii [8] = assay: Antimycobacterial activity against Mycobacterium kansasii isolate 6509/96 after 14 days by micromethod; format: functional; details: isolate 6509/96, 336 h
Candida tropicalis [9] = assay: Antifungal activity against Candida tropicalis 156 after 48 hrs by microdilution broth assay; format: functional; details: Candida tropicalis, 156, 48 h; method in brief: as §1
Mycobacterium kansasii [10] = assay: Antimycobacterial activity against Mycobacterium kansasii isolate 235/80 after 14 days by micromethod; format: functional; details: isolate 235/80, 336 h
Candida albicans [11] = assay: Antifungal activity against Candida albicans ATCC 44859 after 48 hrs by microdilution broth assay; format: functional; details: ATCC 44859, 48 h; method in brief: as §1
[12] = tested on: Mycobacterium tuberculosis; assay: Antimycobacterial activity against Mycobacterium tuberculosis H37Rv 331/88 measured after 21 days by micromethod; format: functional; details: H37Rv 331/88, 504 h
[13] = tested on: Trichophyton mentagrophytes; assay: Antifungal activity against Trichophyton mentagrophytes 445 after 120 hrs by microdilution broth assay; format: functional; details: Trichophyton mentagrophytes, 445, 120 h; method in brief: as §3
Nakaseomyces glabratus [14] = assay: Antifungal activity against Candida glabrata 20/I after 48 hrs by microdilution broth assay; format: functional; method in brief: as §1
Escherichia coli [15] = assay: Antibacterial activity against Escherichia coli CCM 4517 incubated for 24 hrs under dark condition by microdilution broth assay; format: functional; details: CCM 4517, 24 h; method in brief: as §2
[16] = tested on: Staphylococcus epidermidis; assay: Antibacterial activity against Staphylococcus epidermidis H 6966/08 incubated for 24 hrs under dark condition by microdilution broth assay; format: functional; details: H 6966/08, 24 h; method in brief: as §2
Lichtheimia corymbifera = assay: Antifungal activity against Absidia corymbifera 272 after 24 to 48 hrs hrs by microdilution broth assay; format: functional; method in brief: as §1
Klebsiella pneumoniae [17] = assay: Antibacterial activity against Klebsiella pneumoniae D 11750/08 up to 500 uM incubated for 24 to 48 hrs under dark condition by microdilution broth assay; format: functional; method in brief: as §2
[18] = Solubility of the compound in Sula's semisynthetic medium up to 1 mM; format: physicochemical
Klebsiella pneumoniae [19] = assay: Antibacterial activity against ESBL positive Klebsiella pneumoniae J 14368/08 up to 500 uM incubated for 24 to 48 hrs under dark condition by microdilution broth assay; format: functional; method in brief: as §2
Aspergillus fumigatus [20] = assay: Antifungal activity against Aspergillus fumigatus 231 after 48 hrs by microdilution broth assay; format: functional; details: Aspergillus fumigatus, 231, 48 h; method in brief: as §1
Enterococcus [21] = assay: Antibacterial activity against Enterococcus sp. J 14365/08 incubated for 48 hrs under dark condition by microdilution broth assay; details: J 14365/08, 48 h
Staphylococcus aureus [22] = assay: Antibacterial activity against methicillin-resistant Staphylococcus aureus H 5996/08 incubated for 24 hrs under dark condition by microdilution broth assay; format: functional; details: H 5996/08, 24 h
Method in brief: (§4)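 Microdilution broth method modified per M07-A07, in Mueller-Hinton broth adjusted to pH 7.4 (±0.2). Inoculum made in sterile water to 0.5 McFarland (1.5 × 10⁸ CFU/mL). Plates incubated in the dark at 35 °C in a humid atmosphere, with reads at 24 and 48 h. MIC taken as at least 95% growth reduction (IC₉₅) versus control.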

Nakaseomyces glabratus [23] = assay: Antifungal activity against Candida glabrata 20/I after 24 hrs by microdilution broth assay; format: functional; method in brief: as §1
Mycobacterium avium [24] = assay: Antimycobacterial activity against Mycobacterium avium 330/88 measured after 21 days by micromethod; format: functional; details: 330/88, 504 h
Mycobacterium kansasii [25] = assay: Antimycobacterial activity against Mycobacterium kansasii isolate 6509/96 after 7 days by micromethod; format: functional; details: isolate 6509/96, 168 h
[26] = tested on: Staphylococcus epidermidis; assay: Antibacterial activity against Staphylococcus epidermidis H 6966/08 incubated for 48 hrs under dark condition by microdilution broth assay; format: functional; details: H 6966/08, 48 h; method in brief: as §2
Trichosporon asahii [27] = assay: Antifungal activity against Trichosporon asahii 1188 after 24 hrs by microdilution broth assay; format: functional; details: Trichosporon asahii, 1188, 24 h; method in brief: as §1
[28] = tested on: Mycobacterium tuberculosis; assay: Antimycobacterial activity against Mycobacterium tuberculosis H37Rv 331/88 measured after 14 days by micromethod; format: functional; details: H37Rv 331/88, 336 h
Staphylococcus aureus [29] = assay: Antibacterial activity against Staphylococcus aureus CCM 4516/08 incubated for 24 hrs under dark condition by microdilution broth assay; format: functional; details: CCM 4516/08, 24 h; method in brief: as §2
Staphylococcus aureus [30] = assay: Antibacterial activity against methicillin-resistant Staphylococcus aureus H 5996/08 incubated for 48 hrs under dark condition by microdilution broth assay; format: functional; details: H 5996/08, 48 h; method in brief: as §4
Mycobacterium avium [31] = assay: Antimycobacterial activity against Mycobacterium avium 330/88 measured after 14 days by micromethod; format: functional; details: 330/88, 336 h
Candida tropicalis [32] = assay: Antifungal activity against Candida tropicalis 156 after 24 hrs by microdilution broth assay; format: functional; details: Candida tropicalis, 156, 24 h; method in brief: as §1
Enterococcus [33] = assay: Antibacterial activity against Enterococcus sp. J 14365/08 incubated for 24 hrs under dark condition by microdilution broth assay; details: J 14365/08, 24 h
Aspergillus fumigatus [34] = assay: Antifungal activity against Aspergillus fumigatus 231 after 24 hrs by microdilution broth assay; format: functional; details: Aspergillus fumigatus, 231, 24 h; method in brief: as §1
Candida albicans [35] = assay: Antifungal activity against Candida albicans ATCC 44859 after 24 hrs by microdilution broth assay; format: functional; details: ATCC 44859, 24 h; method in brief: as §1

SMILES | MIC (Mycobacterium kansasii [1]) [µM] | MIC (Mycobacterium kansasii [2]) [µM] | Activity (Pichia kudriavzevii) | MIC80 (Trichosporon asahii [3]) [µM] | MIC95 (Escherichia coli [4]) [µM] | MIC95 (Staphylococcus aureus [5]) [µM] | Activity (Pseudomonas aeruginosa) | MIC50 [6] [µM] | MIC (Mycobacterium kansasii [7]) [µM] | MIC (Mycobacterium kansasii [8]) [µM] | MIC80 (Candida tropicalis [9]) [µM] | MIC (Mycobacterium kansasii [10]) [µM] | MIC80 (Candida albicans [11]) [µM] | MIC [12] [µM] | MIC50 [13] [µM] | MIC80 (Nakaseomyces glabratus [14]) [µM] | MIC95 (Escherichia coli [15]) [µM] | MIC95 [16] [µM] | Activity (Lichtheimia corymbifera) | Activity (Klebsiella pneumoniae [17]) | other results
O=C(O)CN1C(=O)/C(=C/c2ccc(O)cc2)SC1=S | 1000 (≈ 295 µg/mL) | 1000 (≈ 295 µg/mL) | inactive | > 500 | > 500 | > 500 | inactive | > 500 | 1000 (≈ 295 µg/mL) | 1000 (≈ 295 µg/mL) | > 500 | 1000 (≈ 295 µg/mL) | 500 (≈ 148 µg/mL) | 1000 (≈ 295 µg/mL) | > 500 | > 500 | > 500 | 250 (≈ 73.8 µg/mL) | inactive | inactive | solubility [18]: Soluble; Activity (Klebsiella pneumoniae [19]): inactive; MIC50 (Aspergillus fumigatus [20]): > 500 µM; MIC95 (Enterococcus [21]): > 500 µM; MIC95 (Staphylococcus aureus [22]): 500 µM (≈ 148 µg/mL); MIC80 (Nakaseomyces glabratus [23]): > 500 µM; MIC (Mycobacterium avium [24]): 1000 µM (≈ 295 µg/mL); MIC (Mycobacterium kansasii [25]): 1000 µM (≈ 295 µg/mL); MIC95 [26]: 500 µM (≈ 148 µg/mL); MIC80 (Trichosporon asahii [27]): > 500 µM; MIC [28]: 1000 µM (≈ 295 µg/mL); MIC95 (Staphylococcus aureus [29]): 500 µM (≈ 148 µg/mL); MIC95 (Staphylococcus aureus [30]): > 500 µM; MIC (Mycobacterium avium [31]): 1000 µM (≈ 295 µg/mL); MIC80 (Candida tropicalis [32]): > 500 µM; MIC95 (Enterococcus [33]): > 500 µM; MIC50 (Aspergillus fumigatus [34]): > 500 µM; MIC80 (Candida albicans [35]): 500 µM (≈ 148 µg/mL)
O=C(O)CN1C(=O)/C(=C/c2ccccc2O)SC1=S | 62.5 (≈ 18.5 µg/mL) | 62.5 (≈ 18.5 µg/mL) | inactive | > 500 | > 500 | 62.5 (≈ 18.5 µg/mL) | inactive | 250 (≈ 73.8 µg/mL) | 32 (≈ 9.45 µg/mL) | 62.5 (≈ 18.5 µg/mL) | > 500 | 62.5 (≈ 18.5 µg/mL) | 500 (≈ 148 µg/mL) | 32 (≈ 9.45 µg/mL) | 250 (≈ 73.8 µg/mL) | > 500 | 500 (≈ 148 µg/mL) | 125 (≈ 36.9 µg/mL) | inactive | inactive | solubility [18]: Soluble; Activity (Klebsiella pneumoniae [19]): inactive; MIC50 (Aspergillus fumigatus [20]): > 500 µM; MIC95 (Enterococcus [21]): 125 µM (≈ 36.9 µg/mL); MIC95 (Staphylococcus aureus [22]): 62.5 µM (≈ 18.5 µg/mL); MIC80 (Nakaseomyces glabratus [23]): > 500 µM; MIC (Mycobacterium avium [24]): 125 µM (≈ 36.9 µg/mL); MIC (Mycobacterium kansasii [25]): 32 µM (≈ 9.45 µg/mL); MIC95 [26]: 125 µM (≈ 36.9 µg/mL); MIC80 (Trichosporon asahii [27]): > 500 µM; MIC [28]: 32 µM (≈ 9.45 µg/mL); MIC95 (Staphylococcus aureus [29]): 62.5 µM (≈ 18.5 µg/mL); MIC95 (Staphylococcus aureus [30]): 62.5 µM (≈ 18.5 µg/mL); MIC (Mycobacterium avium [31]): 125 µM (≈ 36.9 µg/mL); MIC80 (Candida tropicalis [32]): > 500 µM; MIC95 (Enterococcus [33]): 125 µM (≈ 36.9 µg/mL); MIC50 (Aspergillus fumigatus [34]): > 500 µM; MIC80 (Candida albicans [35]): 500 µM (≈ 148 µg/mL)
